Laboratory results as given in ChEMBL document CHEMBL1142455, “Synthesis and biological evaluation of immunosuppressive agent DZ2002 and its stereoisomers” (Bioorg Med Chem, 2008).
Calls of active or inactive are those of the source. The calls are words filed in the database; no cut-off is given here.

Key:
Splenic lymphocyte = experiment: Immunosuppressive activity in BALB/c mouse splenic lymphocytes co-cultured with C57BL/6 mouse splenic lymphocytes assessed as inhibition of cell proliferation after 72 hrs by mixed lymphocyte reaction assay; type: functional, cell-based
In short: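 Stimulator BALB/c splenic lymphocytes (1 × 10⁷ cells/mL) were γ-irradiated with ⁶⁰Co for 7 min. They were co-cultured with fresh C57BL/6 splenic responder lymphocytes and compound at 25, 50 or 100 μM in RPMI 1640 with FCS for 72 h at 37 °C under 5% CO₂. Cells were then pulsed with [³H]thymidine for another 24 h to read proliferation.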

[1] = Cytotoxicity against BALB/c mouse splenic lymphocytes co-cultured with C57BL/6 mouse splenic lymphocytes assessed as reduction of cell viability after 72 hrs; type: cell-based, Splenic lymphocyte; conditions: BALB/c and C57BL/6, mouse
[2] = Inhibition of rabbit erythrocyte SAHase by DTNB-coupled assay; set-up: species or system Oryctolagus cuniculus
In short: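 SAHase hydrolytic activity was measured by DTNB-coupled assay. Enzyme and compound were preincubated in phosphate buffer, pH 8.0, for 10 min before the reaction was started.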

SMILES	Activity (Splenic lymphocyte)	CC50 at 72 h [1] [µM]	IC50 [2] [µM]
COC(=O)C(=O)CCn1cnc2c(N)ncnc21	Active	> 1000	194
COC(=O)[C@@H](O)CCn1cnc2c(N)ncnc21	Active	> 1000	21.2
COC(=O)C(O)CCn1cnc2c(N)ncnc21 (racemic)	Active	> 1000	24.4
COC(=O)[C@H](O)CCn1cnc2c(N)ncnc21	Active	> 1000	61.3
